From ChEMBL document CHEMBL1148286

Assays:
[1] = target: Transthyretin (Homo sapiens) (UniProt P02766); assay: Transthyretin (TTR) amyloidogenesis inhibition activity by employing an acid-mediated (pH 4.4) WTTTR amyloid fibril formation assay, at 7.2 uM conc.; assay type: functional
Method in brief: (§1)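 WT TTR (3.6 µM tetramer) in 10 mM phosphate, 100 mM KCl, 1 mM EDTA pH 7.6, preincubated 30 min at 25 °C with compound from DMSO stock. Acidified to pH 4.4 with acetate buffer, then held 72 h at 37 °C without agitation. Turbidity read at 350 and 400 nm after vortexing. Expressed as % of the no-inhibitor control; triplicate.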

[2] = target: Transthyretin (Homo sapiens) (UniProt P02766); assay: Transthyretin (TTR) amyloidogenesis inhibition activity by employing an acid-mediated (pH 4.4) WTTTR amyloid fibril formation assay, at 3.6 uM conc.; assay type: functional; method in brief: as §1
[3] = target: Transthyretin (Homo sapiens) (UniProt P02766); assay: Ability to bind TTR selectively over all other proteins in human blood plasma (equiv bound); assay type: cell-free
Method in brief: (§2)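 Human blood plasma (1.0 mL) incubated with compound from 1.44 mM DMSO stock (final 10.8 µM) at 37 °C for 24 h with rocking. Pre-cleared with quenched sepharose, then TTR captured on anti-TTR antibody sepharose at 4 °C, washed with TSA/0.05% saponin and TSA. Eluted with 100 mM triethylamine pH 11.5. Ligand:TTR stoichiometry measured by reverse-phase HPLC (maximum 2 per tetramer).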

[4] = target: Transthyretin (Homo sapiens) (UniProt P02766); assay: The first dissociation constant for binding to WT TTR determined by isothermal titration calorimetry (25 C, pH 8.0)
[5] = target: Transthyretin (Homo sapiens) (UniProt P02766); assay: The second dissociation constant for binding to WT TTR determined by isothermal titration calorimetry (25 C, pH 8.0)
[6] = target: Transthyretin (Homo sapiens) (UniProt P02766); assay: Ability to bind TTR selectively over all other proteins in human blood plasma (equiv bound); None observed; assay type: cell-free; method in brief: as §2

Row | Compound | Fibril formation [1] | Fibril formation [2] | Plasma selectivity [3] | also measured
1 | O=C(O)c1ccccc1-c1cc(Cl)cc(Cl)c1 | 45.4% | – | – | –
2 | O=C(O)c1cc(-c2ccccc2F)ccc1O | 2.5% | 38.7% | 0.07 | –
3 | O=Cc1ccc(-c2ccccc2)cc1 | 93.5% | – | – | –
4 | O=C(O)c1cc(-c2cc(F)cc(F)c2)ccc1O | 1% | 35.5% | None observed | –
5 | Fc1ccc(-c2ccccc2)cc1 | 100% | – | – | –
6 | O=C(O)c1ccc(-c2ccc(F)cc2F)cc1 | 2.6% | 32.6% | 0.2 | –
7 | Fc1ccc(-c2ccccc2)c(F)c1 | 100% | – | – | –
8 | O=C(O)c1cc(-c2ccc(F)cc2F)ccc1O | 3.4% | 37% | – | –
9 | Oc1cccc(-c2ccc(F)cc2)c1 | 46.3% | – | – | –
10 | O=C(O)c1cccc(-c2cc(F)c(O)c(F)c2)c1 | 3.5% | 38.5% | None observed | –
11 | O=Cc1ccc(-c2cc(Cl)cc(Cl)c2)cc1 | 25.4% | – | – | –
12 | O=Cc1ccccc1-c1cc(Cl)cc(Cl)c1 | 7.1% | 34.5% | 1.96 | –
13 | Oc1cccc(-c2ccccc2F)c1 | 19.5% | – | – | –
14 | O=C(O)c1ccc(-c2cc(Cl)cc(Cl)c2)cc1 | 4.9% | 41.2% | 1.56 | –
15 | Oc1ccc(-c2ccc(F)cc2)cc1 | 53.1% | – | – | –
16 | O=Cc1ccc(-c2cc(F)cc(F)c2)cc1 | 69.6% | – | – | –
17 | Oc1cccc(-c2ccc(F)cc2F)c1 | 31.5% | – | – | –
18 | Oc1ccc(-c2ccc(F)cc2F)cc1 | 32.4% | – | – | –
19 | O=C(O)c1cccc(-c2ccc(F)cc2)c1 | 15.7% | – | – | –
20 | O=C(O)c1ccc(-c2cc(F)cc(F)c2)cc1 | 3.7% | 35.7% | 1.27 | Kd1 [4]: 9 nM; Kd2 [5]: 1100 nM
21 | Oc1cccc(-c2ccccc2)c1 | 61.2% | – | – | –
22 | O=C(O)c1ccc(-c2ccc(F)cc2)cc1 | 13.3% | – | – | –
23 | O=C(O)c1cccc(-c2ccc(F)cc2F)c1 | 9.1% | 39.4% | – | Plasma selectivity [6]: None observed
24 | Clc1cc(Cl)cc(-c2ccccc2)c1 | 52.2% | – | – | –
25 | O=C(O)c1ccc(-c2ccccc2)cc1 | 14.3% | 51.5% | 0.08 | –
26 | O=C(O)c1cc(-c2ccccc2)ccc1O | 15.4% | 47.4% | – | Plasma selectivity [6]: None observed
27 | COc1ccc(-c2ccc(F)cc2F)cc1C(=O)O | 69.9% | – | – | –
28 | O=C(O)c1cccc(-c2ccccc2F)c1 | 9.8% | 39.4% | None observed | –

Row | Compound | Fibril formation [1] | Fibril formation [2] | Plasma selectivity [3] | also measured
29 | O=Cc1cccc(-c2cc(Cl)cc(Cl)c2)c1 | 4.4% | 30.6% | 1.3 | –
30 | COC(=O)c1cc(-c2ccc(F)cc2F)ccc1O | 38.5% | – | – | –
31 | O=C(O)c1ccc(-c2ccccc2F)cc1 | 4.8% | 32.4% | 0.08 | –
32 | O=C(O)c1cccc(-c2cc(Cl)cc(Cl)c2)c1 | 3% | 32.7% | 0.8 | –
33 | Fc1cc(F)cc(-c2ccccc2)c1 | 100% | – | – | –
34 | O=C(O)c1cccc(-c2cc(Cl)c(O)c(Cl)c2)c1 | 4.4% | 25.5% | 0.12 | –
35 | O=C(O)c1cccc(-c2ccccc2)c1 | 30.8% | – | – | –
36 | OCc1ccccc1-c1cc(Cl)cc(Cl)c1 | 7.7% | 33.6% | – | Plasma selectivity [6]: None observed
37 | OCc1ccccc1-c1ccccc1 | 81% | – | – | –
38 | Fc1ccccc1-c1ccccc1 | 99.4% | – | – | –
39 | OCc1ccc(-c2ccccc2)cc1 | 100% | – | – | –
40 | OCc1ccc(-c2cc(Cl)cc(Cl)c2)cc1 | 5.9% | 38.9% | 0.54 | –
41 | Oc1cccc(-c2cc(F)cc(F)c2)c1 | 10.2% | 40.9% | 0.18 | –
42 | O=C(O)c1cc(-c2ccc(Cl)cc2Cl)ccc1O | 3.6% | 29.9% | 0.27 | –
43 | OCc1cccc(-c2ccccc2)c1 | 85.5% | – | – | –
44 | O=C(O)c1ccc(-c2cc(F)c(O)c(F)c2)cc1 | 3.4% | 31.7% | 0.07 | –
45 | O=Cc1cccc(-c2cc(F)cc(F)c2)c1 | 64.3% | – | – | –
46 | O=C(O)c1ccc(-c2cc(Cl)c(O)c(Cl)c2)cc1 | 3.8% | 25.8% | 0.26 | –
47 | O=C(O)c1cccc(-c2c(F)cccc2F)c1 | 6.7% | 35.1% | 0.29 | –
48 | Oc1ccc(-c2ccccc2F)cc1 | 19.6% | – | – | –
49 | OCc1cccc(-c2cc(Cl)cc(Cl)c2)c1 | 3.3% | 30% | 0.89 | –
50 | Oc1ccc(-c2cc(F)cc(F)c2)cc1 | 16.4% | – | – | –
51 | O=C(O)c1cccc(-c2cc(F)cc(F)c2)c1 | 5.6% | 35.7% | 0.23 | –
52 | O=C(O)c1ccc(-c2c(F)cccc2F)cc1 | 4.5% | 28.5% | – | Kd2 [5]: 1300 nM
53 | O=C(O)c1cc(-c2ccc(F)cc2)ccc1O | 2.6% | 38.7% | 0.09 | –
54 | O=Cc1cccc(-c2ccccc2)c1 | 35.4% | – | – | –
55 | O=Cc1ccccc1-c1ccccc1 | 72.5% | – | – | –
